Screening data: PubChem, The Scripps Research Institute Molecular Screening Center
Only some compounds are listed: those with a hit (about 2% of all), similar ones and a draw of the others.
ASAP1 GAP inh – blocks human ASAP1-stimulated Arf1 GTP hydrolysis. Q9ULH1. GDP FP detection. inhibition, % at 16.5 µM. 360,000 tested, 0.19% active; in the data active = inhibition above about 25%
MBD2 inh – MBD2-methylated oligo binding inhibition; AID 686964; TR-FRET, MBD2 binding to methylated oligonucleotide; 370,000 tested, 0.31% active; inhibition, % at 4.4 µM; Q9UBB5; in the data active = inhibition above about 13%
Target sequence (Q9UBB5 whole entry, looked up): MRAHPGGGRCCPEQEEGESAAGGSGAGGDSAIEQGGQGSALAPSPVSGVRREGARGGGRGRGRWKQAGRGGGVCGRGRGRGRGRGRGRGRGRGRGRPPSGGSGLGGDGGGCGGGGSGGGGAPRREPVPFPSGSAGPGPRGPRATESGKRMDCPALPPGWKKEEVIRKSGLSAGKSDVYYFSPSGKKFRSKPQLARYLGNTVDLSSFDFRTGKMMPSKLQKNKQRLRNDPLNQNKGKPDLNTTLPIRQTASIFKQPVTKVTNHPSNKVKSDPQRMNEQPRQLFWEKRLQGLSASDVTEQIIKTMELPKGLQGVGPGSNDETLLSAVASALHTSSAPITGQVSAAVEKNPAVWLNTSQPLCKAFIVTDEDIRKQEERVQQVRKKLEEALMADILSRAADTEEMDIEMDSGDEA
UHRF1 binding – blocks human UHRF1 binding to methylated DNA; Q96T88; UHRF1 binding to methylated oligo, TR-FRET; inhibition, % at 4.4 µM; 370,000 tested, 0.75% active; AID 687016; in the data active = inhibition above about 21%;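 note: UHRF1 SRA domain binding a hemimethylated CpG hairpin DNA probe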
ARFGAP1 inh – rat ARFGAP1 inhibition; Q62848; Arfgap1-stimulated ARF1 GTP hydrolysis, GDP FP detection; inhibition, % at 16.5 µM; 360,000 tested, 0.26% active;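 active = inhibition above a per-plate limit, mean inhibition of low control wells plus 3 SD, cut at about 25% in these data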
Target sequence (Q62848 1-136 limits assumed): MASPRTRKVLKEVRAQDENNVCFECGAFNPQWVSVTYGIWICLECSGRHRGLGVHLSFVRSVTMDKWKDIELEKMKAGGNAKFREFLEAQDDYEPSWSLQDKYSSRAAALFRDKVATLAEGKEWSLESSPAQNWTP
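Replicates: Single well per compound | Assay system: Truncated rat Arfgap1 GAP domain | Control set: No-Arfgap1 wells (100%) versus DMSO full-reaction wells (0%) | Times: Enzyme reaction 120 min at 25 °C after 20 min preincubation | Reagent: Human ARF1(Δ1-17)-GTP substrate | Measured by: Tracer-displacement fluorescence polarization with EDTA stop, 620/688 nm | Measure: Percent inhibition of Arfgap1-stimulated GTP hydrolysis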
LEDGF integ inh – blocks HIV-1 LEDGF/p75-dependent DNA integration. TR-FRET IN-LEDGF/p75 DNA integration, Eu/Cy5. inhibition, % at 3.7 µM. 370,000 tested, 0.64% active;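 active = inhibition above the screen-wide mean plus 3 SD, cut at about 13% in these data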;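 note: signal is the Cy5 over europium emission ratio at 671 and 618 nm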
TCR-CD3 inh – blocks the human TCR-CD3 interaction | inhibition, % at 9.4 µM | 360,000 tested, 0.37% active | TAMRA-labeled TCR probe fluorescence, biochemical; in the data active = inhibition above about 19%;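 note: recombinant mutant TCR 2C K166C tagged with TAMRA read by polarization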
IN multimer up – HIV-1 integrase multimerization activation, counter-screen; shares compounds with LEDGF integ inh; TR-FRET HIV-1 integrase multimerization, biochemical; activation, % at 7.7 µM; 2,000 tested, 17% active; AID 1053131; in the data active = activation above about 8.9%
TRFRET interf – optically interferes with TR-FRET readout in LEDGF counter-screen. TR-FRET optical interference counterscreen, HIV-1 IN multimerization. inhibition, % at 7.7 µM. shares compounds with LEDGF integ inh. 2,000 tested, under 10 active. AID 1053135;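 active = inhibition above the mean over all tested compounds plus 3 SD, which no compound reached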
IN-LEDGF confirm – confirmation of HIV-1 LEDGF/p75-dependent integration inhibitors. 2,000 tested, 36% active. AID 1053136. TR-FRET LEDGF/p75-dependent HIV-1 integration, biochemical. inhibition, % at 3.7 µM. shares compounds with LEDGF integ inh; in the data active = inhibition above about 14%
Each line names hits and unclear results; the compound was inactive in the other large screens (follow-up assays come after a bar, where shown).

O=C(/C=C/c1ccco1)Nc1sc2c(c1C(=O)O)CCC2	UHRF1 binding 33, LEDGF integ inh 21 | IN multimer up inactive | TRFRET interf inactive | IN-LEDGF confirm inactive
Cc1cc(C)cc(NC(=O)CSc2nc(=O)n(CCCN3CCOCC3)c3c2CCCC3)c1	none
COc1ccc(-c2n[nH]c(=S)n2-c2ccc(Br)cc2)cc1OC	none
CCOc1ccc2oc(C(=O)O)c(C)c2c1	none
Cc1ccc2nc3c(cc(S(=O)(=O)c4ccccc4)c(=N)n3Cc3ccco3)c(=O)n2c1	LEDGF integ inh 18 | IN multimer up inactive | TRFRET interf inactive | IN-LEDGF confirm inactive
CC(C(=O)N1CCCc2ccccc21)N1CCN(S(=O)(=O)c2ccccc2F)CC1 (stereo not given)	none
CCS(=O)(=O)c1ccc2oc(SCC(=O)NC3CCCC(C)C3C)nc2c1 (stereo not given)	none
COc1cc(OC)c(C(=O)O/N=C(\N)c2cccc(C)c2)cc1OC	LEDGF integ inh 17 | IN multimer up inactive | TRFRET interf inactive | IN-LEDGF confirm inactive
CC1Cc2ccccc2N1C(=O)c1ccc(F)c(S(=O)(=O)N2CCOCC2)c1 (stereo not given)	LEDGF integ inh 26 | IN multimer up inactive | TRFRET interf inactive | IN-LEDGF confirm inactive
COc1ccc(CN(CC(=O)NCC2CCCO2)C(=O)CNS(=O)(=O)c2ccc(C)cc2)cc1 (stereo not given)	none
O=[N+]([O-])c1ccc2nc(CNc3nc(N4CCOCC4)nc4c3ncn4-c3ccsc3)[nH]c2c1	none (no result: ASAP1 GAP inh, ARFGAP1 inh, TCR-CD3 inh)
COC(=O)C1CCN(C2CN(Cc3ccc(F)cc3)S(=O)(=O)C2)CC1 (stereo not given)	none
Oc1cccc(NC(=S)N=Nc2c(O)[nH]c3ccccc23)c1	none
CSc1ncccc1C(=O)N1CCCC(C(=O)c2ccc3ccccc3c2)C1 (stereo not given)	LEDGF integ inh 15 | IN multimer up inactive | TRFRET interf inactive | IN-LEDGF confirm inactive
O=C(COC(=O)Cc1ccsc1)NCc1ccccc1	LEDGF integ inh 30 | IN multimer up inactive | TRFRET interf inactive | IN-LEDGF confirm inactive
Cc1cn([C@H]2C[C@H](O)[C@@H](CCC(=O)NCc3cccc4ccccc34)O2)c(=O)[nH]c1=O	LEDGF integ inh 15 | IN multimer up inactive | TRFRET interf inactive | IN-LEDGF confirm inactive
Cc1[nH]c2ccccc2c1CCNC(=O)c1ccc2c(c1[N+](=O)[O-])C(=O)c1ccccc1C2=O	none
COc1ccc(CC(=O)OC(C)CN2CCCCC2)cc1 (stereo not given)	LEDGF integ inh 15 | IN multimer up inactive | TRFRET interf inactive | IN-LEDGF confirm inactive
CCOCC(=O)OCC(=O)NC12CC3CC(CC(C3)C1)C2	none
CC1(C(=O)NS(=O)(=O)C2CC2)CCN(C(=O)COc2ccc(Cl)cc2Cl)C1 (stereo not given)	LEDGF integ inh 14 | IN multimer up inactive | TRFRET interf inactive | IN-LEDGF confirm inactive
O=C(/C=C/c1ccco1)Nc1ccccc1C(=O)Nc1cccc(C(=O)O)c1	LEDGF integ inh 25 | IN multimer up inactive | TRFRET interf inactive | IN-LEDGF confirm 19
COc1ccc(N2C(=O)CSC2c2cccc(F)c2)cc1 (stereo not given)	LEDGF integ inh 29 | IN multimer up inactive | TRFRET interf inactive | IN-LEDGF confirm inactive
COc1cccc(CN2CCC2(C)C(=O)NCc2cccc(C(F)(F)F)c2)c1OC (stereo not given)	none
CCC(CC)C(=O)OCC(=O)NC12CC3CC(CC(C3)C1)C2	LEDGF integ inh 14 | IN multimer up inactive | TRFRET interf inactive | IN-LEDGF confirm inactive
O=C(CC1CC2CCC1C2)Nc1nc(-c2ccccn2)cs1 (stereo not given)	LEDGF integ inh 16 | IN multimer up inactive | TRFRET interf inactive | IN-LEDGF confirm inactive
O=C(NCCN1CCCCC1)Nc1ccccc1F	none
N#Cc1nc(-c2cccc(Cl)c2)oc1N1CCC(C(N)=O)CC1	LEDGF integ inh 26 | IN multimer up inactive | TRFRET interf inactive | IN-LEDGF confirm inactive
Cc1cccc(N2C(S)=C(C#N)C(=O)NC23CCCCC3)c1	none
O=C(N/N=C/C=C/c1ccco1)c1cnccn1	LEDGF integ inh 26 | IN multimer up inactive | TRFRET interf inactive | IN-LEDGF confirm 20
Cc1sc(NC(=S)NC(=O)c2ccccc2)c(C#N)c1C	none
O=C(NCCc1cnc[nH]1)c1ccc(-c2ccccc2)cc1	none
COC1=CC(=O)c2c(ccc3ncnc(N)c23)C1=O	LEDGF integ inh 53 | IN multimer up inactive | TRFRET interf inactive | IN-LEDGF confirm 73
COc1ccc(C(=O)OCC(=O)NC2CCCCCCC2)cc1OC	LEDGF integ inh 27 | IN multimer up inactive | TRFRET interf inactive | IN-LEDGF confirm inactive
N#C/C(=C\c1cccn1S(=O)(=O)c1cccc(C#N)c1)S(=O)(=O)c1ccc(F)cc1	none
COC(=O)Cc1c(C)nc2nc(Cc3ccccc3)[nH]n2c1=O	LEDGF integ inh 14 | IN multimer up inactive | TRFRET interf inactive | IN-LEDGF confirm inactive
O=C(O)CCCNC(=O)/C=C/c1ccco1	UHRF1 binding 58, LEDGF integ inh 38 | IN multimer up 38 | TRFRET interf inactive | IN-LEDGF confirm 87
C[C@H](CO)N1C[C@H](C)[C@@H](CN(C)Cc2ccccn2)Oc2ncc(-c3ccccc3)cc2C1=O	none
CCOC(=O)C1=C(O)/C(=C\c2ccc(CNC(=O)C(=O)Nc3ccccc3)o2)N=C1C	LEDGF integ inh 25 | IN multimer up 10 | TRFRET interf inactive | IN-LEDGF confirm 26
O=C(C1CCCN(S(=O)(=O)c2ccccc2)C1)N1CCCCC1 (stereo not given)	none
Oc1c(Br)cc(Br)cc1CNc1cccc2cccnc12	LEDGF integ inh 40 | IN multimer up inactive | TRFRET interf inactive | IN-LEDGF confirm 21
Oc1ccc(Br)cc1CNc1cccc2cccnc12	LEDGF integ inh 14 | IN multimer up inactive | TRFRET interf inactive | IN-LEDGF confirm inactive
Cc1nn(C)c(C)c1/C=N/NC(=O)CCn1cc([N+](=O)[O-])cn1	LEDGF integ inh 15 | IN multimer up inactive | TRFRET interf inactive | IN-LEDGF confirm inactive
O=C(/C=C/c1ccco1)Nc1ccccc1C(=O)O	UHRF1 binding 24, LEDGF integ inh 17 | IN multimer up inactive | TRFRET interf inactive | IN-LEDGF confirm 33
COC(=O)[C@]12C[C@H](CC(=O)NCC3CCCCC3)C(=O)N(Cc3cccc4ccccc34)C1=C[C@H](COCc1ccccc1)O[C@@H]2C	none (no result: ASAP1 GAP inh, ARFGAP1 inh, TCR-CD3 inh)
COc1cc(C=c2c3ccccc3n3c2cc(-c2ccccc2)[n+]3C)cc(OC)c1OC	LEDGF integ inh 29 | IN multimer up inactive | TRFRET interf inactive | IN-LEDGF confirm 48
COCc1[nH]nc2c1C(c1ccc(F)cc1)N(Cc1ccccc1)C2=O (stereo not given)	none
Cc1ccc(C)c(NC(=O)Cn2nnc(-c3ccncc3)n2)c1	none (no result: ASAP1 GAP inh, ARFGAP1 inh, TCR-CD3 inh)
